The text below walks through data of ChEMBL document CHEMBL1148350, “Synthesis, biological activity, and three-dimensional quantitative structure-activity relationship model for a series of benzo[c]quinolizin-3-ones, nonsteroidal inhibitors of human steroid 5alpha-reductase 1” (J Med Chem, 2004).

Structures are written as SMILES.

System in one series: not listed separately
The series can be described thus: Partition coefficient (logP). It counts as physicochemical. Conditions: octanol/water.
A word on the logP: it is the decadic logarithm of the partition coefficient of the neutral form, usually between octanol and water. Read a high logP as higher lipophilicity. With `COC(=O)c1ccc2c(c1)CCC1=C(C)C(=O)CCN12`, the logP is 3.13.

`CC1=C2CCc3cc(C(=O)OC(C)C)ccc3N2CCC1=O` returned a logP of 3.97.

As for `CC1=C2CCc3cc(-c4cccs4)ccc3N2CCC1=O`, the logP was 4.62.

As for `CC1=C2CCc3cc(C(=O)OC(C)(C)C)ccc3N2CCC1=O`, the lipophilicity (logP) is 4.37.

For `CC1=C2CCc3cc(OCc4ccc(Cl)cc4)ccc3N2CCC1=O`, the logP amounted to 5.35.

For the compound `CC1=C2CCc3cc(/C=C\c4ccccc4)ccc3N2CCC1=O`, the logP was 5.54.

On to `CC1=C2CCc3cc(/C=C/c4ccccc4)ccc3N2CCC1=O`, for which the logP stood at 5.54.

As for `CCc1ccc2c(c1)CCC1=C(C)C(=O)CCN12`, the logP turned out to be 3.88.

As for `CC1=C2CCc3cc(Br)ccc3N2CCC1=O`, the logP worked out at 3.88.

In the case of `O=C1C=C2CCc3ccccc3N2CC1`, the logP is 2.33.

Compound `CCOC(=O)c1ccc2c(c1)CCC1=C(C)C(=O)CCN12` yielded a logP of 3.66.

`CC1=C2CCc3cc(C(=O)Oc4ccc(C)cc4)ccc3N2CCC1=O` showed a logP of 4.05.

`C=Cc1ccc2c(c1)CCC1=C(C)C(=O)CCN12` came in with a logP of 3.57.

Take `CC1=C2CCc3cc(Cl)ccc3N2CCC1=O`: the logP was found to be 3.73.

On to `CC1=C2CCc3cc(OCc4ccc(C(F)(F)F)cc4C(F)(F)F)ccc3N2CCC1=O`, for which the logP is 6.41.

For the compound `CC1=C2CCc3cc(-c4ccco4)ccc3N2CCC1=O`, the logP amounted to 4.12.

For `COC(=O)c1ccc(OC(=O)c2ccc3c(c2)CCC2=C(C)C(=O)CCN23)cc1`, the logP turned out to be 4.86.

The compound `CC1=C2CCc3cc(C(=O)OCc4ccccc4)ccc3N2CCC1=O` yielded a logP of 4.96.

As for `CC1=C2CCc3cc(-c4ccccc4)ccc3N2CCC1=O`, the logP stood at 4.74.

Compound `COC(=O)c1cccc(OC(=O)c2ccc3c(c2)CCC2=C(C)C(=O)CCN23)c1` yielded a logP of 4.86.

In turn, `CC1=C2CCc3cc(C(=O)Oc4ccccc4)ccc3N2CCC1=O` returned a log partition coefficient (logP) of 4.64.

Regarding `CC1=C2CCc3cc(-c4cccnc4)ccc3N2CCC1=O`, the logP is 3.35.

Compound `CC1=C2CCc3cc(C)ccc3N2CCC1=O` had a logP of 3.35.

For the compound `Cc1ccc2c(c1)CCC1=CC(=O)CCN12`, the logP was found to be 2.83.

For `CC1=C2CCc3cc(OCc4ccccc4)ccc3N2CCC1=O`, the logP amounted to 4.64.

On to `CC1=C2CCc3cc(OCc4ccccc4Cl)ccc3N2CCC1=O`, for which the logP stood at 5.35.

In turn, `O=C1C=C2CCc3cc(Cl)ccc3N2CC1` came in with a lipophilicity (logP) of 3.22.

The compound `CC1=C2CCc3cc(OCc4cc(C(F)(F)F)ccc4C(F)(F)F)ccc3N2CCC1=O` gave a logP of 6.41.

With `COc1ccc2c(c1)CCC1=C(C)C(=O)CCN12`, the log partition coefficient (logP) came to 2.87.

Turning to `CC1=C2CCc3cc(OCc4cccc(Cl)c4)ccc3N2CCC1=O`, the logP was determined as 5.35.

`CC1=C2CCc3cc(OCc4ccc(C(F)(F)F)cc4)ccc3N2CCC1=O`: the logP was found to be 5.52.

Compound `CC1=C2CCc3cc(C#Cc4ccccc4)ccc3N2CCC1=O` gave a logP of 5.49.

Compound `CC1=C2CCc3cc(C(=O)Oc4ccc(C(C)(C)C)cc4)ccc3N2CCC1=O` registered a logP of 6.47.

`CC1=C2CCc3ccccc3N2CCC1=O`: the log partition coefficient (logP) was 2.85.

The next series deals with T1, 3-oxo-5-alpha-steroid 4-dehydrogenase 2 (Homo sapiens, UniProt P31213).
T1 sequence (P31213 whole entry): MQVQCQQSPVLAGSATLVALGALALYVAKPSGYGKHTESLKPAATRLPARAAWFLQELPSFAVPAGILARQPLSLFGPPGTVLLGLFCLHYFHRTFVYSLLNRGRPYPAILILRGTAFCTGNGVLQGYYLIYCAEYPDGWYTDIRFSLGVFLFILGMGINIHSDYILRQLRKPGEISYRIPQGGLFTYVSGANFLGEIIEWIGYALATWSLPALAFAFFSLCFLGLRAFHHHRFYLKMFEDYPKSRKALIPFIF
Put plainly: Inhibitory concentration against human recombinant steroid 5-alpha-reductase type 2 in stably transfected chinese hamster ovary 1827 cells using [3H]testosterone.
Conditions: not given
The method, boiled down:
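Intact stably transfected CHO 1827 cells incubated 30 min with [3H]testosterone at its Km concentration plus inhibitor over 10^-9–10^-5 M. IC50 fitted by four-parameter logistic equation. Finasteride run as reference inhibitor to check interassay reproducibility.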
Usually IC50 stands for the concentration that inhibits the measured activity by half. In the case of `CC(C)(C)NC(=O)[C@H]1CC[C@H]2[C@@H]3CC[C@H]4NC(=O)C=C[C@]4(C)[C@H]3CC[C@]12C` [FINASTERIDE], the half-inhibitory concentration (IC50) was 21 nM.

For the next series, the target named is T2, 3-oxo-5-alpha-steroid 4-dehydrogenase 1 (Homo sapiens, UniProt P18405).
T2 sequence (P18405 whole entry): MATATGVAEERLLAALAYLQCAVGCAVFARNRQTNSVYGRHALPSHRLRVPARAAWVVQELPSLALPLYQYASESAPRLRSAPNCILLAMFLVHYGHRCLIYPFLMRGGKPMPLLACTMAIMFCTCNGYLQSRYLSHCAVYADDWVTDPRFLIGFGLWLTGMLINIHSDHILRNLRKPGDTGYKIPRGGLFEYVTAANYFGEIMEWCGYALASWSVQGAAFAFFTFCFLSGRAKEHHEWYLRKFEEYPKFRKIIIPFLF
Put plainly: Inhibitory concentration against human recombinant steroid 5-alpha-reductase type I in stably transfected chinese hamster ovary (CHO) 1827 cells using [3H]testosterone.
Conditions: not given
In a few lines: (§1)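 Intact stably transfected CHO 1827 cells expressing human recombinant 5αR-1 were incubated 30 min with [3H]-testosterone at its Km (2 μM) plus inhibitor over 10^-9–10^-5 M. IC50 was obtained by four-parameter logistic fit. Finasteride served as reference inhibitor across repeated assays.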
With `COC(=O)c1ccc2c(c1)CCC1=C(C)C(=O)CCN12`, the IC50 was 117 nM.

`CC1=C2CCc3cc(C(=O)OC(C)C)ccc3N2CCC1=O`: the 50% inhibitory concentration (IC50) was found to be 731 nM.

For `CC1=C2CCc3cc(-c4cccs4)ccc3N2CCC1=O`, the IC50 was 79 nM.

For `CC1=C2CCc3cc(C(=O)OC(C)(C)C)ccc3N2CCC1=O`, the IC50 came out at 1000 nM.

In the case of `CC1=C2CCc3cc(OCc4ccc(Cl)cc4)ccc3N2CCC1=O`, the concentration for half-maximal inhibition (IC50) worked out at 92.9 nM.

For `CC1=C2CCc3cc(/C=C\c4ccccc4)ccc3N2CCC1=O`, the IC50 stood at 14.2 nM.

In the case of `CC1=C2CCc3cc(/C=C/c4ccccc4)ccc3N2CCC1=O`, the IC50 amounted to 380 nM.

As for `CCc1ccc2c(c1)CCC1=C(C)C(=O)CCN12`, the IC50 is 14 nM.

In the case of `CC1=C2CCc3cc(Br)ccc3N2CCC1=O`, the 50% inhibitory concentration (IC50) was found to be 8.1 nM.

With `CCOC(=O)c1ccc2c(c1)CCC1=C(C)C(=O)CCN12`, the IC50 was determined as 221 nM.

As to `CC1=C2CCc3cc(C(=O)Oc4ccc(C)cc4)ccc3N2CCC1=O`, the IC50 amounted to 1050 nM.

On to `C=Cc1ccc2c(c1)CCC1=C(C)C(=O)CCN12`, for which the IC50 was determined as 21.6 nM.

With `CC1=C2CCc3cc(Cl)ccc3N2CCC1=O`, the IC50 was 5.8 nM.

Turning to `CC1=C2CCc3cc(OCc4ccc(C(F)(F)F)cc4C(F)(F)F)ccc3N2CCC1=O`, the IC50 worked out at 149 nM.

Consider `CC1=C2CCc3cc(-c4ccco4)ccc3N2CCC1=O`, for which the IC50 was 133 nM.

For `COC(=O)c1ccc(OC(=O)c2ccc3c(c2)CCC2=C(C)C(=O)CCN23)cc1`, the IC50 turned out to be 121 nM.

As for `CC1=C2CCc3cc(C(=O)OCc4ccccc4)ccc3N2CCC1=O`, the IC50 turned out to be 96.8 nM.

As for `CC1=C2CCc3cc(-c4ccccc4)ccc3N2CCC1=O`, the IC50 turned out to be 128 nM.

With `COC(=O)c1cccc(OC(=O)c2ccc3c(c2)CCC2=C(C)C(=O)CCN23)c1`, the IC50 came to 965 nM.

Regarding `CC1=C2CCc3cc(C(=O)Oc4ccccc4)ccc3N2CCC1=O`, the IC50 was found to be 942 nM.

As to `CC1=C2CCc3cc(-c4cccnc4)ccc3N2CCC1=O`, the IC50 was 170 nM.

In the case of `CC1=C2CCc3cc(OCc4ccccc4)ccc3N2CCC1=O`, the IC50 worked out at 111 nM.

On to `CC1=C2CCc3cc(OCc4ccccc4Cl)ccc3N2CCC1=O`, for which the IC50 was found to be 194 nM.

Consider `CC1=C2CCc3cc(OCc4cc(C(F)(F)F)ccc4C(F)(F)F)ccc3N2CCC1=O`, for which the IC50 turned out to be 393 nM.

As to `COc1ccc2c(c1)CCC1=C(C)C(=O)CCN12`, the half-maximal inhibitory concentration (IC50) was 178 nM.

In the case of `CC1=C2CCc3cc(OCc4cccc(Cl)c4)ccc3N2CCC1=O`, the IC50 is 93 nM.

Turning to `CC1=C2CCc3cc(OCc4ccc(C(F)(F)F)cc4)ccc3N2CCC1=O`, the IC50 is 83.7 nM.

On to `CC1=C2CCc3cc(C#Cc4ccccc4)ccc3N2CCC1=O`, for which the IC50 was determined as 8.75 nM.

On to `CC1=C2CCc3cc(C(=O)Oc4ccc(C(C)(C)C)cc4)ccc3N2CCC1=O`, for which the IC50 worked out at 560 nM.

The target in a further series is T2, 3-oxo-5-alpha-steroid 4-dehydrogenase 1. Put plainly: Log of inhibitory concentration against human recombinant steroid 5-alpha-reductase type I in stably transfected chinese hamster ovary (CHO) 1827 cells using [3H]testosterone.
Conditions: not given
The method, boiled down: as §1
As for `COC(=O)c1ccc2c(c1)CCC1=C(C)C(=O)CCN12`, the IC50 is 117 nM.

For `CC1=C2CCc3cc(C(=O)OC(C)C)ccc3N2CCC1=O`, the IC50 was 724 nM.

Turning to `CC1=C2CCc3cc(-c4cccs4)ccc3N2CCC1=O`, the IC50 was 79.4 nM.

Regarding `CC1=C2CCc3cc(C(=O)OC(C)(C)C)ccc3N2CCC1=O`, the IC50 was 1000 nM.

As for `CC1=C2CCc3cc(OCc4ccc(Cl)cc4)ccc3N2CCC1=O`, the IC50 was 93.3 nM.

In the case of `CC1=C2CCc3cc(/C=C\c4ccccc4)ccc3N2CCC1=O`, the IC50 was 14.1 nM.

With `CC1=C2CCc3cc(/C=C/c4ccccc4)ccc3N2CCC1=O`, the IC50 is 380 nM.

On to `CCc1ccc2c(c1)CCC1=C(C)C(=O)CCN12`, for which the IC50 was 14.1 nM.

For the compound `CC1=C2CCc3cc(Br)ccc3N2CCC1=O`, the IC50 was 8.13 nM.

`CCOC(=O)c1ccc2c(c1)CCC1=C(C)C(=O)CCN12`: the IC50 is 219 nM.

As for `CC1=C2CCc3cc(C(=O)Oc4ccc(C)cc4)ccc3N2CCC1=O`, the IC50 was 1050 nM.

On to `C=Cc1ccc2c(c1)CCC1=C(C)C(=O)CCN12`, for which the half-inhibitory concentration (IC50) is 21.4 nM.

Turning to `CC1=C2CCc3cc(Cl)ccc3N2CCC1=O`, the IC50 was 5.62 nM.

Turning to `CC1=C2CCc3cc(OCc4ccc(C(F)(F)F)cc4C(F)(F)F)ccc3N2CCC1=O`, the IC50 is 148 nM.

Take `CC1=C2CCc3cc(-c4ccco4)ccc3N2CCC1=O`: the IC50 was 132 nM.

For `COC(=O)c1ccc(OC(=O)c2ccc3c(c2)CCC2=C(C)C(=O)CCN23)cc1`, the IC50 is 120 nM.

Take `CC1=C2CCc3cc(C(=O)OCc4ccccc4)ccc3N2CCC1=O`: the IC50 is 97.7 nM.

On to `CC1=C2CCc3cc(-c4ccccc4)ccc3N2CCC1=O`, for which the IC50 was 129 nM.

Take `COC(=O)c1cccc(OC(=O)c2ccc3c(c2)CCC2=C(C)C(=O)CCN23)c1`: the IC50 is 955 nM.

In the case of `CC1=C2CCc3cc(C(=O)Oc4ccccc4)ccc3N2CCC1=O`, the IC50 was 933 nM.

On to `CC1=C2CCc3cc(-c4cccnc4)ccc3N2CCC1=O`, for which the IC50 is 170 nM.

As for `CC1=C2CCc3cc(OCc4ccccc4)ccc3N2CCC1=O`, the IC50 was 112 nM.

As for `CC1=C2CCc3cc(OCc4ccccc4Cl)ccc3N2CCC1=O`, the half-maximal inhibitory concentration (IC50) was 195 nM.

On to `CC1=C2CCc3cc(OCc4cc(C(F)(F)F)ccc4C(F)(F)F)ccc3N2CCC1=O`, for which the IC50 is 389 nM.

Regarding `COc1ccc2c(c1)CCC1=C(C)C(=O)CCN12`, the IC50 was 182 nM.

As for `CC1=C2CCc3cc(OCc4cccc(Cl)c4)ccc3N2CCC1=O`, the 50% inhibitory concentration (IC50) is 93.3 nM.

In the case of `CC1=C2CCc3cc(OCc4ccc(C(F)(F)F)cc4)ccc3N2CCC1=O`, the IC50 is 83.2 nM.

With `CC1=C2CCc3cc(C#Cc4ccccc4)ccc3N2CCC1=O`, the IC50 is 8.71 nM.

As to `CC1=C2CCc3cc(C(=O)Oc4ccc(C(C)(C)C)cc4)ccc3N2CCC1=O`, the concentration for half-maximal inhibition (IC50) is 562 nM.
